Reference: article PMC7888308 (ACS Pharmacology & Translational Science, 2021)
Substitutions are numbered along the chain they refer to. Values after ≈ are worked out from the molar mass of the structure shown.

Experiments:
UGT1A1 P152T = biological target: T1, UGT1A1 P152T (Homo sapiens, UniProt P22309, P152T); test: glucuronidation by UGT1A1 P152T expressed in COS-7 cells; type: in vitro ADME; settings: 20 μM drug, 24 h, compared to wild-type UGT1A1
T1 sequence (P22309 26-533 P152T): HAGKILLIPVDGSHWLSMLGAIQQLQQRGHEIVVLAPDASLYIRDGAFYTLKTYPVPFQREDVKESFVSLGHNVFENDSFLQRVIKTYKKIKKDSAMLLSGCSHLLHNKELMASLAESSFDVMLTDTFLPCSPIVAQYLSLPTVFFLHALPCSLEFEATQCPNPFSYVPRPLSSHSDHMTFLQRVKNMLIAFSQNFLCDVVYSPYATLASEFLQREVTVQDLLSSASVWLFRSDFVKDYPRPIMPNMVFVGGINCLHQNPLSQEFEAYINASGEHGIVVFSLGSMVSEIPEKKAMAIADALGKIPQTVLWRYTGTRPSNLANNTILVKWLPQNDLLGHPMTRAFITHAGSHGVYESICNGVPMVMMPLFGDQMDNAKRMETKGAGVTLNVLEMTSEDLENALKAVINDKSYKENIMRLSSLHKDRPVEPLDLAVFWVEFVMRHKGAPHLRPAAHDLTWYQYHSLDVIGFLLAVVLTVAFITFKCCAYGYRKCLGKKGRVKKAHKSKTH

wild-type UGT1A1 = biological target: T2, wild-type UGT1A1 (Homo sapiens, UniProt P22309); test: glucuronidation by wild-type UGT1A1 expressed in COS-7 cells; type: in vitro ADME; settings: 20 μM drug, 24 h
T2 sequence (P22309 26-533): T1 sequence (P22309 26-533 P152T) with T127P

[1] = HPTN 077 participants, South Africa, Brazil, Malawi, United States; cited from earlier work
human liver microsomes = test: human liver microsome metabolism experiment; type: in vitro ADME; settings: CAB 10 μM, microsomes 0.5 mg/mL, UDPGA, 60 min, 37 °C
In short: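 Pooled liver microsomes (50 mixed-sex donors, 0.5 mg/mL) were preincubated 5 min at 37 °C with test compound (10 μM) in 100 mM potassium phosphate, pH 7.4. A UGT reaction mixture containing 25 mM UDPGA plus alamethicin was added, and reactions ran 60 min at 37 °C. Acetonitrile quench, centrifugation, drying and methanol reconstitution followed. Glucuronide was detected by LC–MS/MS using the m/z 582 → 406 transition.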

human kidney microsomes = test: human kidney microsome metabolism experiment; type: in vitro ADME; settings: CAB 10 μM, microsomes 0.5 mg/mL, UGT cofactor, 60 min, 37 °C
HIV integrase = settings: in vitro assays; cited from earlier work
UGT1A1 = settings: reaction phenotyping; cited from earlier work
UGT1A9 R464G = biological target: T3, UGT1A9 R464G (Homo sapiens, UniProt O60656, R464G); test: CAB glucuronidation by UGT1A9 R464G expressed in COS-7 cells; type: in vitro ADME
T3 sequence (O60656 26-530 R464G): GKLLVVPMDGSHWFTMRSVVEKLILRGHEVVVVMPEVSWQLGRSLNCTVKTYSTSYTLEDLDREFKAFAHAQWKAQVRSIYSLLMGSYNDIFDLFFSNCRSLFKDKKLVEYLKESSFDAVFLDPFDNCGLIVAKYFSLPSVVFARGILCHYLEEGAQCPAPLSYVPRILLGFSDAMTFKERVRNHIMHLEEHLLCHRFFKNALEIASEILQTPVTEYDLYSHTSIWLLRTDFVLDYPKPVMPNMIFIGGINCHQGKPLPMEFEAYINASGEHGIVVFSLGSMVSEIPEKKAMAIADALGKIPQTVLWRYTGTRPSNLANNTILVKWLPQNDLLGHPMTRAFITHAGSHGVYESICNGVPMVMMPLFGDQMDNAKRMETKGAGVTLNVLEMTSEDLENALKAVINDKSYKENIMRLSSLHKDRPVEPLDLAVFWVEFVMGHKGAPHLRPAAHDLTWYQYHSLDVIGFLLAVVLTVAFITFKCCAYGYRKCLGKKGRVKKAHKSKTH

UGT1A9 H217Y = biological target: T4, UGT1A9 H217Y (Homo sapiens, UniProt O60656, H217Y); test: CAB glucuronidation by UGT1A9 H217Y expressed in COS-7 cells; type: in vitro ADME
T4 sequence (O60656 26-530 H217Y): T3 sequence (O60656 26-530 R464G) with H192Y, G439R

[2] = pH 6.8 phosphate buffer at 20 °C; cited from earlier work
UGT1A9 = settings: reaction phenotyping; cited from earlier work
UGT1A9 wild-type = biological target: T5, UGT1A9 wild-type (Homo sapiens, UniProt O60656); test: CAB glucuronidation by UGT1A9 wild-type expressed in COS-7 cells; type: in vitro ADME
T5 sequence (O60656 26-530): T3 sequence (O60656 26-530 R464G) with G439R

glucuronidated metabolite in cells expressing UGT1A1 P152T (UGT1A1 P152T)	glucuronidation in cells transfected with wild-type UGT1A1 (wild-type UGT1A1)	metabolite formed in human liver microsomes (human liver microsomes)	formation of CAB-glucuronide by UGT1A9 R464G (UGT1A9 R464G; 24 h incubation with CAB)	CAB-glucuronide production by UGT1A9 R464G (UGT1A9 R464G; 48 h treatment with CAB)	formation of CAB-glucuronide by UGT1A9 H217Y (UGT1A9 H217Y; 24 h incubation with CAB)	CAB-glucuronide production by UGT1A9 H217Y (UGT1A9 H217Y; 48 h treatment with CAB)	formation of CAB-glucuronide by UGT1A9 wild-type (UGT1A9 wild-type; 24 h incubation with CAB)	CAB-glucuronide production by UGT1A9 wild-type (UGT1A9 wild-type; 48 h treatment with CAB)	Compound	tolerability [1]	additional metabolites in human liver microsomes (human liver microsomes)	metabolite formation in human kidney microsomes (human kidney microsomes)	efficacy of inhibition of integrase-catalyzed viral DNA strand transfer (HIV integrase)	fractional contribution of UGT1A1 to CAB metabolism (UGT1A1)	aqueous solubility [2]	fractional contribution of UGT1A9 to CAB metabolism (UGT1A9)
marked reduction	–	–	–	–	–	–	–	–	CCc1c2c(nc3ccc(O)cc13)-c1cc3c(c(=O)n1C2)COC(=O)[C@]3(O)CC [SN-38, 7-ethyl-10-hydroxycamptothecin]	–	–	–	–	–	–	–
undetectable	readily glucuronidated	–	–	–	–	–	–	–	C[C@@H]1CCO[C@H]2Cn3cc(C(=O)NCc4ccc(F)cc4F)c(=O)c(O)c3C(=O)N12 [DTG, dolutegravir]	–	–	–	–	–	–	–
undetectable	readily glucuronidated	identified as CAB-glucuronide	not observed	not detectable above the background	not observed	able to detect	not observed	able to detect	C[C@H]1CO[C@@H]2Cn3cc(C(=O)NCc4ccc(F)cc4F)c(=O)c(O)c3C(=O)N12 [CAB, Cabotegravir]	well tolerated	no additional metabolites of CAB were detected	observed the formation of CAB-glucuronide	low or subnanomolar	0.67	15 µg/mL (≈ 37 µM)	0.33
